According to ChEMBL document CHEMBL4689842, “EUbOPEN Chemogenomics Library wave 1” (2021):

Test system: U2OS
Experiment: Multiplex assay against U2OS
Type: toxicity, cell-based
Details: human
How it was run: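 Four dyes were applied at seeding to live cells: Hoechst33342, BioTracker Green Microtubule Cytoskeleton Dye, MitoTracker Red and Annexin V Alexa Fluor 680. Imaging after compound addition used a CQ1 microscope at 37°C and 5% CO2. CellPathfinder machine-learning gating then sorted cells into Hoechst high-intensity objects or normal cells, normal cells into healthy, pyknosed or fragmented nuclei, and pyknosed cells into mitotic or apoptotic, with tubulin, mitochondrial-mass and membrane-permeability phenotypes given as per cents of healthy-nucleus cells.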

[1] = 12 h, 1 µM, compound concentration 1 uM, replicate 1
[2] = 12 h, 1 µM, compound concentration 1 uM, replicate 2
[3] = 12 h, 10 µM, compound concentration 10 uM, replicate 1
[4] = 12 h, 10 µM, compound concentration 10 uM, replicate 2
[5] = 24 h, 1 µM, compound concentration 1 uM, replicate 1
[6] = 24 h, 1 µM, compound concentration 1 uM, replicate 2
[7] = 24 h, 10 µM, compound concentration 10 uM, replicate 1
[8] = 24 h, 10 µM, compound concentration 10 uM, replicate 2
[9] = 48 h, 1 µM, compound concentration 1 uM, replicate 1
[10] = 48 h, 1 µM, compound concentration 1 uM, replicate 2
[11] = 48 h, 10 µM, compound concentration 10 uM, replicate 1
[12] = 48 h, 10 µM, compound concentration 10 uM, replicate 2

SMILES: Cl.O=C(O)c1cc(-c2ccc(C3CCNCC3)cc2)c2ccc(-c3ccc(C(F)(F)F)cc3)cc2c1
- Population Apoptotic (%) [1]: 25%
- Population Fragmented Nuclei (%) [1]: 16%
- Population Healthy Nuclei (%) [1]: 67%
- Population Hoechst High Intensity Objects (%) [1]: 7%
- Population Membrane Permeable-Phenotype (%) [1]: 8%
- Population Mitochondria Different-Phenotype (%) [1]: 9%
- Population Mitotic Cells (%) [1]: 74%
- Population Normal (%) [1]: 92%
- Population Pyknosed Nuclei (%) [1]: 16%
- Population Tubulin-Different-Phenotype (%) [1]: 15%
- Total Cell Count [1]: 201
- Population Apoptotic (%) [2]: 50%
- Population Fragmented Nuclei (%) [2]: 11%
- Population Healthy Nuclei (%) [2]: 83%
- Population Hoechst High Intensity Objects (%) [2]: 5%
- Population Membrane Permeable-Phenotype (%) [2]: 3%
- Population Mitochondria Different-Phenotype (%) [2]: 16%
- Population Mitotic Cells (%) [2]: 50%
- Population Normal (%) [2]: 94%
- Population Pyknosed Nuclei (%) [2]: 5%
- Population Tubulin-Different-Phenotype (%) [2]: 36%
- Total Cell Count [2]: 60
- Population Apoptotic (%) [3]: 41%
- Population Healthy Nuclei (%) [3]: 74%
- Population Hoechst High Intensity Objects (%) [3]: 2%
- Population Membrane Permeable-Phenotype (%) [3]: 5%
- Population Mitochondria Different-Phenotype (%) [3]: 17%
- Population Mitotic Cells (%) [3]: 58%
- Population Normal (%) [3]: 97%
- Population Pyknosed Nuclei (%) [3]: 11%
- Population Tubulin-Different-Phenotype (%) [3]: 14%
- Total Cell Count [3]: 181
- Population Apoptotic (%) [4]: 60%
- Population Fragmented Nuclei (%) [4]: 14%
- Population Healthy Nuclei (%) [4]: 64%
- Population Hoechst High Intensity Objects (%) [4]: 14%
- Population Membrane Permeable-Phenotype (%) [4]: 10%
- Population Mitochondria Different-Phenotype (%) [4]: 13%
- Population Mitotic Cells (%) [4]: 40%
- Population Normal (%) [4]: 85%
- Population Pyknosed Nuclei (%) [4]: 21%
- Population Tubulin-Different-Phenotype (%) [4]: 23%
- Total Cell Count [4]: 38
- Population Apoptotic (%) [5]: 35%
- Population Healthy Nuclei (%) [5]: 81%
- Population Hoechst High Intensity Objects (%) [5]: 7%
- Population Membrane Permeable-Phenotype (%) [5]: 3%
- Population Mitotic Cells (%) [5]: 64%
- Population Normal (%) [5]: 92%
- Population Pyknosed Nuclei (%) [5]: 6%
- Population Tubulin-Different-Phenotype (%) [5]: 12%
- Total Cell Count [5]: 249
- Population Apoptotic (%) [6]: 20%
- Population Fragmented Nuclei (%) [6]: 11%
- Population Healthy Nuclei (%) [6]: 79%
- Population Hoechst High Intensity Objects (%) [6]: 3%
- Population Membrane Permeable-Phenotype (%) [6]: 4%
- Population Mitochondria Different-Phenotype (%) [6]: 9%
- Population Mitotic Cells (%) [6]: 80%
- Population Normal (%) [6]: 96%
- Population Pyknosed Nuclei (%) [6]: 9%
- Population Tubulin-Different-Phenotype (%) [6]: 30%
- Total Cell Count [6]: 62
- Population Apoptotic (%) [7]: 41%
- Population Fragmented Nuclei (%) [7]: 13%
- Population Healthy Nuclei (%) [7]: 72%
- Population Hoechst High Intensity Objects (%) [7]: 4%
- Population Membrane Permeable-Phenotype (%) [7]: 4%
- Population Mitochondria Different-Phenotype (%) [7]: 12%
- Population Mitotic Cells (%) [7]: 58%
- Population Normal (%) [7]: 95%
- Population Pyknosed Nuclei (%) [7]: 13%
- Population Tubulin-Different-Phenotype (%) [7]: 13%
- Total Cell Count [7]: 227
- Population Apoptotic (%) [8]: 61%
- Population Fragmented Nuclei (%) [8]: 17%
- Population Healthy Nuclei (%) [8]: 61%
- Population Hoechst High Intensity Objects (%) [8]: 8%
- Population Membrane Permeable-Phenotype (%) [8]: 7%
- Population Mitochondria Different-Phenotype (%) [8]: 5%
- Population Mitotic Cells (%) [8]: 38%
- Population Normal (%) [8]: 91%
- Population Pyknosed Nuclei (%) [8]: 20%
- Population Tubulin-Different-Phenotype (%) [8]: 16%
- Total Cell Count [8]: 56
- Population Apoptotic (%) [9]: 17%
- Population Fragmented Nuclei (%) [9]: 9%
- Population Healthy Nuclei (%) [9]: 81%
- Population Hoechst High Intensity Objects (%) [9]: 3%
- Population Membrane Permeable-Phenotype (%) [9]: 1%
- Population Mitochondria Different-Phenotype (%) [9]: 17%
- Population Mitotic Cells (%) [9]: 82%
- Population Normal (%) [9]: 96%
- Population Pyknosed Nuclei (%) [9]: 9%
- Population Tubulin-Different-Phenotype (%) [9]: 12%
- Total Cell Count [9]: 359
- Population Apoptotic (%) [10]: 33%
- Population Fragmented Nuclei (%) [10]: 6%
- Population Healthy Nuclei (%) [10]: 89%
- Population Hoechst High Intensity Objects (%) [10]: 2%
- Population Membrane Permeable-Phenotype (%) [10]: 4%
- Population Mitochondria Different-Phenotype (%) [10]: 11%
- Population Mitotic Cells (%) [10]: 66%
- Population Normal (%) [10]: 97%
- Population Pyknosed Nuclei (%) [10]: 3%
- Population Tubulin-Different-Phenotype (%) [10]: 32%
- Total Cell Count [10]: 95
- Population Apoptotic (%) [11]: 45%
- Population Fragmented Nuclei (%) [11]: 12%
- Population Healthy Nuclei (%) [11]: 65%
- Population Hoechst High Intensity Objects (%) [11]: 5%
- Population Membrane Permeable-Phenotype (%) [11]: 5%
- Population Mitochondria Different-Phenotype (%) [11]: 7%
- Population Mitotic Cells (%) [11]: 54%
- Population Normal (%) [11]: 94%
- Population Pyknosed Nuclei (%) [11]: 21%
- Population Tubulin-Different-Phenotype (%) [11]: 14%
- Total Cell Count [11]: 332
- Population Apoptotic (%) [12]: 75%
- Population Fragmented Nuclei (%) [12]: 17%
- Population Healthy Nuclei (%) [12]: 66%
- Population Hoechst High Intensity Objects (%) [12]: 10%
- Population Membrane Permeable-Phenotype (%) [12]: 13%
- Population Mitochondria Different-Phenotype (%) [12]: 13%
- Population Mitotic Cells (%) [12]: 25%
- Population Normal (%) [12]: 89%
- Population Pyknosed Nuclei (%) [12]: 16%
- Population Tubulin-Different-Phenotype (%) [12]: 21%
- Total Cell Count [12]: 80

SMILES: CNC(=O)Nc1ccc2c(c1)[C@@]1(CC2)OC(=O)N(CC(=O)N(Cc2ccc(F)cc2)[C@@H](C)C(F)(F)F)C1=O [A-486]
- Population Apoptotic (%) [1]: 47%
- Population Fragmented Nuclei (%) [1]: 4%
- Population Healthy Nuclei (%) [1]: 81%
- Population Hoechst High Intensity Objects (%) [1]: 4%
- Population Membrane Permeable-Phenotype (%) [1]: 63%
- Population Mitochondria Different-Phenotype (%) [1]: 11%
- Population Mitotic Cells (%) [1]: 52%
- Population Normal (%) [1]: 95%
- Population Pyknosed Nuclei (%) [1]: 14%
- Population Tubulin-Different-Phenotype (%) [1]: 57%
- Total Cell Count [1]: 248
- Population Apoptotic (%) [2]: 75%
- Population Fragmented Nuclei (%) [2]: 7%
- Population Healthy Nuclei (%) [2]: 88%
- Population Hoechst High Intensity Objects (%) [2]: 11%
- Population Membrane Permeable-Phenotype (%) [2]: 59%
- Population Mitochondria Different-Phenotype (%) [2]: 19%
- Population Mitotic Cells (%) [2]: 25%
- Population Normal (%) [2]: 88%
- Population Pyknosed Nuclei (%) [2]: 4%
- Population Tubulin-Different-Phenotype (%) [2]: 60%
- Total Cell Count [2]: 105
- Population Apoptotic (%) [3]: 27%
- Population Fragmented Nuclei (%) [3]: 3%
- Population Healthy Nuclei (%) [3]: 85%
- Population Hoechst High Intensity Objects (%) [3]: 1%
- Population Membrane Permeable-Phenotype (%) [3]: 9%
- Population Mitochondria Different-Phenotype (%) [3]: 19%
- Population Mitotic Cells (%) [3]: 72%
- Population Normal (%) [3]: 99%
- Population Pyknosed Nuclei (%) [3]: 11%
- Population Tubulin-Different-Phenotype (%) [3]: 12%
- Total Cell Count [3]: 201
- Population Apoptotic (%) [4]: 33%
- Population Fragmented Nuclei (%) [4]: 6%
- Population Healthy Nuclei (%) [4]: 83%
- Population Hoechst High Intensity Objects (%) [4]: 11%
- Population Membrane Permeable-Phenotype (%) [4]: 21%
- Population Mitochondria Different-Phenotype (%) [4]: 26%
- Population Mitotic Cells (%) [4]: 66%
- Population Normal (%) [4]: 88%
- Population Pyknosed Nuclei (%) [4]: 10%
- Population Tubulin-Different-Phenotype (%) [4]: 28%
- Total Cell Count [4]: 102
- Population Apoptotic (%) [5]: 33%
- Population Fragmented Nuclei (%) [5]: 3%
- Population Healthy Nuclei (%) [5]: 89%
- Population Hoechst High Intensity Objects (%) [5]: 4%
- Population Membrane Permeable-Phenotype (%) [5]: 45%
- Population Mitochondria Different-Phenotype (%) [5]: 14%
- Population Mitotic Cells (%) [5]: 66%
- Population Normal (%) [5]: 95%
- Population Pyknosed Nuclei (%) [5]: 6%
- Population Tubulin-Different-Phenotype (%) [5]: 30%
- Total Cell Count [5]: 329
- Population Apoptotic (%) [6]: 75%
- Population Fragmented Nuclei (%) [6]: 7%
- Population Healthy Nuclei (%) [6]: 88%
- Population Hoechst High Intensity Objects (%) [6]: 7%
- Population Membrane Permeable-Phenotype (%) [6]: 44%
- Population Mitochondria Different-Phenotype (%) [6]: 18%
- Population Mitotic Cells (%) [6]: 25%
- Population Normal (%) [6]: 92%
- Population Pyknosed Nuclei (%) [6]: 3%
- Population Tubulin-Different-Phenotype (%) [6]: 27%
- Total Cell Count [6]: 115
- Population Apoptotic (%) [7]: 46%
- Population Fragmented Nuclei (%) [7]: 2%
- Population Healthy Nuclei (%) [7]: 92%
- Population Hoechst High Intensity Objects (%) [7]: 0%
- Population Membrane Permeable-Phenotype (%) [7]: 5%
- Population Mitochondria Different-Phenotype (%) [7]: 14%
- Population Mitotic Cells (%) [7]: 53%
- Population Normal (%) [7]: 99%
- Population Pyknosed Nuclei (%) [7]: 5%
- Population Tubulin-Different-Phenotype (%) [7]: 17%
- Total Cell Count [7]: 277
- Population Apoptotic (%) [8]: 40%
- Population Fragmented Nuclei (%) [8]: 5%
- Population Healthy Nuclei (%) [8]: 90%
- Population Hoechst High Intensity Objects (%) [8]: 9%
- Population Membrane Permeable-Phenotype (%) [8]: 14%
- Population Mitochondria Different-Phenotype (%) [8]: 33%
- Population Mitotic Cells (%) [8]: 60%
- Population Normal (%) [8]: 90%
- Population Pyknosed Nuclei (%) [8]: 4%
- Population Tubulin-Different-Phenotype (%) [8]: 37%
- Total Cell Count [8]: 126
